Data: article PMC9290503 (British Journal of Clinical Pharmacology, 2021)

Assay: Safety and tolerability, Study 1003
Type: in vivo, human
Method in brief: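 Healthy women received placebo or test compound once daily for 10 days (20–160 mg, double-blind), including one 20 mg cohort of four Japanese women. Monitored AEs, physical and neurological exams, vital signs, flagged clinical labs, pregnancy and 12-lead ECG. TEAEs counted from first dose to 30 days after the last dose. Follow-up to day 70 (±2).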

[1] = 20 mg q.d. 10 days, Japanese (n = 3)
[2] = 20 mg q.d. 10 days, non‐Japanese (n = 6)
[3] = 60 mg q.d. 10 days, non‐Japanese (n = 6)
[4] = 160 mg q.d. 10 days, non‐Japanese (n = 3)
[5] = MRD, TAK‐418 all participants (n = 18)

With `Cl.O=C(NC1CCOCC1)c1csc([C@@H]2C[C@H]2NCC2CC2)c1` [TAK‐418] the “Participants with any TEAE” value [1] was 1 (33.3) Number (%) of participants, the “TEAE Arthropod bite” value [1] was 0 Number (%) of participants and the “TEAE Constipation” value [1] was 0 Number (%) of participants. The “TEAE Decreased appetite” value [1] was 0 Number (%) of participants, the “TEAE Diarrhoea” value [1] was 0 Number (%) of participants and the “TEAE Dizziness” value [1] was 0 Number (%) of participants. The “TEAE Dry mouth” value [1] was 0 Number (%) of participants, the “TEAE Headache” value [1] was 0 Number (%) of participants and the “TEAE Myalgia” value [1] was 0 Number (%) of participants. For the same molecule, the “TEAE Nausea” value [1] was 0 Number (%) of participants, the “TEAE Somnolence” value [1] was 0 Number (%) of participants and the “TEAE Vomiting” value [1] was 0 Number (%) of participants. For the same molecule, the “Participants with any TEAE” value [2] was 5 (83.3) Number (%) of participants, the “TEAE Arthropod bite” value [2] was 1 (16.7) Number (%) of participants and the “TEAE Constipation” value [2] was 0 Number (%) of participants. The “TEAE Decreased appetite” value [2] was 2 (33.3) Number (%) of participants, the “TEAE Diarrhoea” value [2] was 0 Number (%) of participants and the “TEAE Dizziness” value [2] was 1 (16.7) Number (%) of participants. The “TEAE Dry mouth” value [2] was 0 Number (%) of participants, the “TEAE Headache” value [2] was 4 (66.7) Number (%) of participants and the “TEAE Myalgia” value [2] was 0 Number (%) of participants. For the same molecule, the “TEAE Nausea” value [2] was 0 Number (%) of participants, the “TEAE Somnolence” value [2] was 2 (33.3) Number (%) of participants and the “TEAE Vomiting” value [2] was 0 Number (%) of participants. For the same molecule, the “Participants with any TEAE” value [3] was 6 (100.0) Number (%) of participants, the “TEAE Arthropod bite” value [3] was 1 (16.7) Number (%) of participants and the “TEAE Decreased appetite” value [3] was 1 (16.7) Number (%) of participants. For the same molecule, the “TEAE Diarrhoea” value [3] was 1 (16.7) Number (%) of participants, the “TEAE Dizziness” value [3] was 1 (16.7) Number (%) of participants and the “TEAE Dry mouth” value [3] was 1 (16.7) Number (%) of participants. For the same molecule, the “TEAE Headache” value [3] was 5 (83.3) Number (%) of participants, the “TEAE Myalgia” value [3] was 2 (33.3) Number (%) of participants and the “TEAE Nausea” value [3] was 4 (66.7) Number (%) of participants. The “TEAE Somnolence” value [3] was 1 (16.7) Number (%) of participants, the “TEAE Vomiting” value [3] was 3 (50.0) Number (%) of participants and the “Participants with any TEAE” value [4] was 3 (100.0) Number (%) of participants. The “TEAE Arthropod bite” value [4] was 0 Number (%) of participants, the “TEAE Constipation” value [4] was 0 Number (%) of participants and the “TEAE Decreased appetite” value [4] was 0 Number (%) of participants. The “TEAE Diarrhoea” value [4] was 2 (66.7) Number (%) of participants, the “TEAE Dizziness” value [4] was 0 Number (%) of participants and the “TEAE Dry mouth” value [4] was 2 (66.7) Number (%) of participants. The “TEAE Headache” value [4] was 0 Number (%) of participants, the “TEAE Myalgia” value [4] was 0 Number (%) of participants and the “TEAE Nausea” value [4] was 0 Number (%) of participants. The “TEAE Somnolence” value [4] was 0 Number (%) of participants, the “TEAE Vomiting” value [4] was 0 Number (%) of participants and the laboratory test parameters (MRD cohorts) was “No notably abnormal laboratory test parameters”. The “participants experiencing TEAEs” value (MRD cohorts (20, 60 or 160 mg q.d.), 15 participants) was 83%, the “treatment‐related headache” value (MRD cohorts, five individuals) was 28% and the “participants with moderate TEAEs” value (MRD cohorts, five participants) was 28%. For the same molecule, the decreased appetite (MRD cohorts, n = 3) was 17%, the diarrhoea (MRD cohorts, n = 3) was 17% and the dry mouth (MRD cohorts, n = 3) was 17%. For the same molecule, the somnolence (MRD cohorts, n = 3) was 17%, the vomiting (MRD cohorts, n = 3) was 17% and the nausea (MRD cohorts, n = 4) was 22%. The headache (MRD cohorts, n = 9) was 50%, the “participants with mild TEAEs” value (MRD cohorts, nine participants) was 50% and the “participants with severe TEAEs” value (MRD cohorts, one participant (headache, 60 mg)) was 6%. The “treatment‐related dry mouth” value (MRD cohorts, three individuals) was 17%, the “participants with treatment‐related TEAEs” value (MRD cohorts, twelve participants, all mild) was 67% and the “Participants with any TEAE” value [5] was 15 (83.3) Number (%) of participants. For the same molecule, the “TEAE Arthropod bite” value [5] was 2 (11.1) Number (%) of participants, the “TEAE Constipation” value [5] was 2 (11.1) Number (%) of participants and the “TEAE Decreased appetite” value [5] was 3 (16.7) Number (%) of participants. For the same molecule, the “TEAE Diarrhoea” value [5] was 3 (16.7) Number (%) of participants, the “TEAE Dizziness” value [5] was 2 (11.1) Number (%) of participants and the “TEAE Dry mouth” value [5] was 3 (16.7) Number (%) of participants. For the same molecule, the “TEAE Headache” value [5] was 9 (50.0) Number (%) of participants, the “TEAE Myalgia” value [5] was 2 (11.1) Number (%) of participants and the “TEAE Nausea” value [5] was 4 (22.2) Number (%) of participants. The “TEAE Somnolence” value [5] was 3 (16.7) Number (%) of participants, the “TEAE Vomiting” value [5] was 3 (16.7) Number (%) of participants and the “treatment‐related TEAEs” value (SRD 120/160 mg cohort) was “Two participants had TEAEs considered to be related to treatment, which were mild in intensity”. The dizziness (SRD 120/160 mg cohort, n = 2) was 25%, the headache (SRD 120/160 mg cohort, n = 2) was 25% and the “participants with moderate TEAEs” value (SRD 120/160 mg cohort, one person) was 13%. For the same molecule, the “participants with mild TEAEs” value (SRD 120/160 mg cohort, three women) was 38%, the “gamma glutamyl transferase level reached” value (SRD cohort, 160 mg, Day 30, one participant (13%), more than three times the upper limit of normal) was 315 U/L and the “SAEs, suicidal ideation/behaviour, deaths” value (Study 1003) was “no SAEs, suicidal ideation/behaviour or deaths were reported”. The “thrombocytopenia AEs” value (current study) was “no thrombocytopenia AEs were observed”, the tolerability (daily dosing up to 160 mg) was “well tolerated” and the “Japanese participants experiencing TEAEs” value (with TAK‐418 20 mg) was 33.3%. The “non‐Japanese participants experiencing TEAEs” value (with TAK‐418 20 mg) was 83%.
